Results reported in ChEMBL document CHEMBL3351752, “Discovery and in vivo evaluation of alcohol-containing benzothiazoles as potent dual-targeting bacterial DNA supercoiling inhibitors” (Bioorg Med Chem Lett, 2014).
≈ marks a conversion by molar mass, not a printed value.

Tests used:
Streptococcus pyogenes [1] = assay: Antimicrobial activity against Streptococcus pyogenes harboring ParE A53S mutant assessed as growth inhibition; format: functional
Streptococcus pyogenes [2] = assay: Antibacterial activity against Streptococcus pyogenes 51339 assessed as growth inhibition; format: functional
Staphylococcus aureus [3] = assay: Antibacterial activity against Staphylococcus aureus ATCC 29213 assessed as growth inhibition in presence of 50% horse serum; format: functional
Haemophilus influenzae = assay: Antibacterial activity against Haemophilus influenzae 49247 assessed as growth inhibition; format: functional
Staphylococcus aureus [4] = assay: Inhibition of Staphylococcus aureus DNA gyrase ATPase subunit GyrA2/GyrB2 after 60 mins by malachite green staining assay
Staphylococcus aureus [5] = assay: Antimicrobial activity against Staphylococcus aureus harboring GyrB T173N mutant assessed as growth inhibition; format: functional
Staphylococcus aureus [6] = assay: Antibacterial activity against Staphylococcus aureus ATCC 29213 assessed as growth inhibition; format: functional
[7] = Fraction unbound in mouse plasma by ultracentrifugation; format: ADME, cell-free
Outline: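 Compound at 10 µM (1% DMSO) was equilibrated in neat plasma at 37 °C for 60 min. Duplicate aliquots were ultracentrifuged at 250,000g for 4.2 h at 37 °C. Free compound in the plasma-water supernatant was compared with uncentrifuged samples incubated alike. Uncentrifuged samples kept at 20 °C checked degradation, and diltiazem served as stability control. Analysis was by LCMS.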

Row | SMILES | MIC (Streptococcus pyogenes [1]) | MIC (Streptococcus pyogenes [2]) | MIC (Staphylococcus aureus [3]) | MIC (Haemophilus influenzae) | inhibitory concentration (Staphylococcus aureus [4]) | MIC (Staphylococcus aureus [5]) | MIC (Staphylococcus aureus [6]) | fraction unbound [7]
1 | CCNC(=O)Nc1nc2cc(-c3cnc(C(O)CN4CCOCC4)nc3)cc(-c3ccccn3)c2s1 (racemic) | 2 µg/mL (≈ 3.96 µM) | 0.12 µg/mL (≈ 0.237 µM) | 0.25 µg/mL | 2 µg/mL (≈ 3.96 µM) | 0.011 µg/mL | 1 µg/mL (≈ 1.98 µM) | 0.12 µg/mL (≈ 0.237 µM) | –
2 | CCNC(=O)Nc1nc2cc(-c3cnc(C(C)(C)O)nc3)cc(-c3cc(CN4CC[C@@H](O)C4)ccn3)c2s1 | – | 0.25 µg/mL (≈ 0.468 µM) | 0.5 µg/mL | 4 µg/mL (≈ 7.5 µM) | 0.007 µg/mL | – | 0.5 µg/mL (≈ 0.937 µM) | 0.194
3 | CCNC(=O)Nc1nc2cc(-c3cnc(C4(O)CCOCC4O)nc3)cc(-c3ccccn3)c2s1 (racemic) | 2 µg/mL (≈ 4.06 µM) | 0.12 µg/mL (≈ 0.244 µM) | 0.5 µg/mL | 2 µg/mL (≈ 4.06 µM) | 0.009 µg/mL | 4 µg/mL (≈ 8.12 µM) | 0.5 µg/mL (≈ 1.02 µM) | –
4 | CCNC(=O)Nc1nc2cc(-c3cnc(C(C)(O)CO)nc3)cc(-c3ccccn3)c2s1 (racemic) | 2 µg/mL (≈ 4.44 µM) | 0.12 µg/mL (≈ 0.266 µM) | 0.25 µg/mL | 0.5 µg/mL (≈ 1.11 µM) | 0.006 µg/mL | 1 µg/mL (≈ 2.22 µM) | 0.12 µg/mL (≈ 0.266 µM) | –
5 | CCNC(=O)Nc1nc2cc(-c3cnc(C(O)C4CC4)nc3)cc(-c3ccccn3)c2s1 (racemic) | 1 µg/mL (≈ 2.24 µM) | 0.06 µg/mL (≈ 0.134 µM) | 0.25 µg/mL | 0.5 µg/mL (≈ 1.12 µM) | 0.008 µg/mL | 0.25 µg/mL (≈ 0.56 µM) | 0.06 µg/mL (≈ 0.134 µM) | –
6 | CCNC(=O)Nc1nc2cc(-c3cnc(C(C)(C)O)nc3)cc(-c3cc(CNC4CC4)ccn3)c2s1 | – | 0.12 µg/mL (≈ 0.238 µM) | 0.25 µg/mL | 2 µg/mL (≈ 3.97 µM) | 0.006 µg/mL | – | 0.12 µg/mL (≈ 0.238 µM) | 0.056
7 | CCNC(=O)Nc1nc2cc(-c3cnc(C4(O)CCCC4)nc3)cc(-c3ccccn3)c2s1 | 2 µg/mL (≈ 4.34 µM) | 0.12 µg/mL (≈ 0.261 µM) | 0.5 µg/mL | 1 µg/mL (≈ 2.17 µM) | 0.005 µg/mL | 0.25 µg/mL (≈ 0.543 µM) | 0.03 µg/mL (≈ 0.0651 µM) | –
8 | CCNC(=O)Nc1nc2cc(-c3cnc(C(C)(C)O)nc3)cc(-c3cc(CN4CC[C@@H](F)C4)ccn3)c2s1 | – | 0.06 µg/mL (≈ 0.112 µM) | 0.25 µg/mL | 1 µg/mL (≈ 1.87 µM) | 0.005 µg/mL | – | 0.06 µg/mL (≈ 0.112 µM) | 0.063
9 | CCNC(=O)Nc1nc2cc(-c3cnc(C(C)(C)O)nc3)cc(-c3cc(CN4CC[C@H](F)C4)ccn3)c2s1 | – | 0.06 µg/mL (≈ 0.112 µM) | 0.25 µg/mL | 2 µg/mL (≈ 3.73 µM) | 0.008 µg/mL | – | 0.12 µg/mL (≈ 0.224 µM) | 0.061
10 | CCNC(=O)Nc1nc2cc(-c3cnc(C(O)C(C)(C)C)nc3)cc(-c3ccccn3)c2s1 (racemic) | 2 µg/mL (≈ 4.32 µM) | 0.12 µg/mL (≈ 0.259 µM) | 2 µg/mL | – | 0.012 µg/mL | 0.25 µg/mL (≈ 0.54 µM) | 0.12 µg/mL (≈ 0.259 µM) | –
11 | CCNC(=O)Nc1nc2cc(-c3cnc(C(O)CC)nc3)cc(-c3ccccn3)c2s1 (racemic) | 1 µg/mL (≈ 2.3 µM) | 0.06 µg/mL (≈ 0.138 µM) | 0.25 µg/mL | 1 µg/mL (≈ 2.3 µM) | 0.006 µg/mL | 0.25 µg/mL (≈ 0.575 µM) | 0.06 µg/mL (≈ 0.138 µM) | –
12 | CCNC(=O)Nc1nc2cc(-c3cnc(C4(O)CCOCC4)nc3)cc(-c3ccccn3)c2s1 | 2 µg/mL (≈ 4.2 µM) | 0.12 µg/mL (≈ 0.252 µM) | 0.12 µg/mL | 1 µg/mL (≈ 2.1 µM) | 0.005 µg/mL | 0.25 µg/mL (≈ 0.525 µM) | 0.06 µg/mL (≈ 0.126 µM) | –
13 | CCNC(=O)Nc1nc2cc(-c3cnc(C(O)(CC)CC)nc3)cc(-c3ccccn3)c2s1 | 8 µg/mL (≈ 17.3 µM) | 0.5 µg/mL (≈ 1.08 µM) | 4 µg/mL | 8 µg/mL (≈ 17.3 µM) | 0.017 µg/mL | 1 µg/mL (≈ 2.16 µM) | 0.25 µg/mL (≈ 0.54 µM) | –
14 | CCCC(O)c1ncc(-c2cc(-c3ccccn3)c3sc(NC(=O)NCC)nc3c2)cn1 (racemic) | 2 µg/mL (≈ 4.46 µM) | 0.06 µg/mL (≈ 0.134 µM) | 0.25 µg/mL | 1 µg/mL (≈ 2.23 µM) | 0.007 µg/mL | 0.25 µg/mL (≈ 0.557 µM) | 0.03 µg/mL (≈ 0.0669 µM) | –
15 | CCNC(=O)Nc1nc2cc(-c3cnc(C4(O)CCSCC4)nc3)cc(-c3ccccn3)c2s1 | 4 µg/mL (≈ 8.12 µM) | 0.5 µg/mL (≈ 1.01 µM) | 1 µg/mL | 2 µg/mL (≈ 4.06 µM) | 0.005 µg/mL | 0.25 µg/mL (≈ 0.507 µM) | 0.12 µg/mL (≈ 0.244 µM) | –
16 | CCNC(=O)Nc1nc2cc(-c3cnc([C@@H](O)[C@@H](C)O)nc3)cc(-c3ccccn3)c2s1 (racemic) | 1 µg/mL (≈ 2.22 µM) | 0.12 µg/mL (≈ 0.266 µM) | 0.25 µg/mL | 1 µg/mL (≈ 2.22 µM) | 0.007 µg/mL | 1 µg/mL (≈ 2.22 µM) | 0.25 µg/mL (≈ 0.555 µM) | –
17 | CCNC(=O)Nc1nc2cc(-c3cnc(C4(O)CNC4)nc3)cc(-c3ccccn3)c2s1 | > 16 µg/mL | 8 µg/mL (≈ 17.9 µM) | > 16 µg/mL | > 16 µg/mL | 0.029 µg/mL | > 16 µg/mL | > 16 µg/mL | –
18 | CCNC(=O)Nc1nc2cc(-c3cnc(C4(O)CCNCC4)nc3)cc(-c3ccccn3)c2s1 | > 16 µg/mL | 2 µg/mL (≈ 4.21 µM) | 4 µg/mL | > 16 µg/mL | 0.01 µg/mL | > 16 µg/mL | 8 µg/mL (≈ 16.8 µM) | –
19 | CCNC(=O)Nc1nc2cc(-c3cnc([C@@H](O)[C@@H](O)C(F)(F)F)nc3)cc(-c3ccccn3)c2s1 (racemic) | 1 µg/mL (≈ 1.98 µM) | 0.12 µg/mL (≈ 0.238 µM) | 0.25 µg/mL | 0.5 µg/mL (≈ 0.991 µM) | 0.004 µg/mL | 0.5 µg/mL (≈ 0.991 µM) | 0.12 µg/mL (≈ 0.238 µM) | –
20 | CCNC(=O)Nc1nc2cc(-c3cnc(C4(O)CCS(=O)(=O)CC4)nc3)cc(-c3ccccn3)c2s1 | 2 µg/mL (≈ 3.81 µM) | 0.25 µg/mL (≈ 0.477 µM) | 0.5 µg/mL | 1 µg/mL (≈ 1.91 µM) | 0.006 µg/mL | 1 µg/mL (≈ 1.91 µM) | 0.25 µg/mL (≈ 0.477 µM) | –
21 | CCNC(=O)Nc1nc2cc(-c3cnc(C(O)CO)nc3)cc(-c3ccccn3)c2s1 (racemic) | 2 µg/mL (≈ 4.58 µM) | 0.12 µg/mL (≈ 0.275 µM) | 0.5 µg/mL | 0.5 µg/mL (≈ 1.15 µM) | 0.006 µg/mL | 2 µg/mL (≈ 4.58 µM) | 0.12 µg/mL (≈ 0.275 µM) | –
22 | CCNC(=O)Nc1nc2cc(-c3cnc([C@@H](O)[C@H](O)C(F)F)nc3)cc(-c3ccccn3)c2s1 (racemic) | 1 µg/mL (≈ 2.06 µM) | 0.12 µg/mL (≈ 0.247 µM) | 0.25 µg/mL | 0.25 µg/mL (≈ 0.514 µM) | 0.004 µg/mL | 0.5 µg/mL (≈ 1.03 µM) | 0.06 µg/mL (≈ 0.123 µM) | –
23 | CCNC(=O)Nc1nc2cc(-c3cnc([C@@H](O)[C@H](O)C(F)(F)F)nc3)cc(-c3ccccn3)c2s1 (racemic) | 1 µg/mL (≈ 1.98 µM) | 0.12 µg/mL (≈ 0.238 µM) | 0.25 µg/mL | 0.5 µg/mL (≈ 0.991 µM) | 0.005 µg/mL | 0.25 µg/mL (≈ 0.496 µM) | 0.06 µg/mL (≈ 0.119 µM) | –
24 | CCNC(=O)Nc1nc2cc(-c3cnc(C4(O)CCCCC4)nc3)cc(-c3ccccn3)c2s1 | > 16 µg/mL | 8 µg/mL (≈ 16.9 µM) | – | > 16 µg/mL | 0.054 µg/mL | > 16 µg/mL | 8 µg/mL (≈ 16.9 µM) | –
25 | CCNC(=O)Nc1nc2cc(-c3cnc(C4(O)CCN(C)CC4)nc3)cc(-c3ccccn3)c2s1 | 8 µg/mL (≈ 16.3 µM) | 1 µg/mL (≈ 2.04 µM) | 0.5 µg/mL | 8 µg/mL (≈ 16.3 µM) | 0.011 µg/mL | 8 µg/mL (≈ 16.3 µM) | 1 µg/mL (≈ 2.04 µM) | –
26 | CCNC(=O)Nc1nc2cc(-c3cnc(C4(O)COC4)nc3)cc(-c3ccccn3)c2s1 | 2 µg/mL (≈ 4.46 µM) | 0.12 µg/mL (≈ 0.268 µM) | 0.12 µg/mL | 0.5 µg/mL (≈ 1.11 µM) | 0.006 µg/mL | 0.5 µg/mL (≈ 1.11 µM) | 0.06 µg/mL (≈ 0.134 µM) | –
